Data from ChEMBL document CHEMBL2434829, “Synthesis of new andrographolide derivatives and evaluation of their antidyslipidemic, LDL-oxidation and antioxidant activity” (2013).
Calls of active or inactive are those of the source. The rule behind the calls is not given here.

Tests used:
[1] = Antioxidant activity assessed as reduction of LDL-oxidation at 200 ug/ml after 1 hr by TBARS assay in presence of Cu 2+ relative to control; assay type: functional; parameters: scale not given: the % may be the effect or the level left; settings: in the assay text read “after 16 hr” for “after 1 hr”
How it was run: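 LDL obtained by ultracentrifugation of serum from overnight-fasted normolipemic donors, dialyzed against 150 mM NaCl with 0.02% EDTA under N2, purity checked by PAGE. LDL 0.71 mg with CuCl2·2H2O 10 µM, compound at 200 µg/mL, in 50 mM PBS pH 7.4 for 16 h at 37 °C. Lipid peroxides read as TBARS after heating with SDS, acetic acid and 0.8% TBA for 1 h in boiling water.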

[2] = Antioxidant activity assessed as reduction of microsomal lipid per-oxidation level by measuring formation of malondialdehyde at 200 ug/ml after 90 mins by spectrophotometric analysis relative to control; assay type: functional; parameters: scale not given: the % may be the effect or the level left
[3] = Antioxidant activity assessed as decrease in hydroxyl radicals level by measuring formation of malondialdehyde at 200 ug/ml after 90 mins by spectrophotometric analysis relative to control; assay type: functional; parameters: scale not given: the % may be the effect or the level left
How it was run: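 Hydroxyl radicals generated without enzyme from deoxyribose 2.8 mM, FeSO4·7H2O 2 mM, sodium ascorbate 2.0 mM and H2O2 2.8 mM in 50 mM KH2PO4 pH 7.4. Compound at 200 µg/mL. Incubated 37 °C for 90 min. Mannitol as standard.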

[4] = Antioxidant activity assessed as decrease in superoxide anions level by measuring formation of formazone at 200 ug/ml after 30 mins by spectrophotometric analysis relative to control; assay type: functional; parameters: scale not given: the % may be the effect or the level left
How it was run: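 Superoxide made enzymatically with xanthine ([…]), xanthine oxidase (0.04 U) and nitroblue tetrazolium (320 µM) in 100 mM phosphate buffer pH 8.2. Compound at 200 µg/mL, sonicated in buffer. Incubated 37 °C for 30 min, stopped with glacial acetic acid, formazan read spectrophotometrically. Allopurinol as standard.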

[5] = system: Rattus norvegicus; experiment: Antidyslipidemic activity in Charles foster rat assessed as increase in triton WR-1339-reduced lipoprotein lipase level in liver at 100 mg/kg, po relative to triton-treated rat; assay type: functional, organism-based; parameters: dose 100 mg/kg
How it was run: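 Rats given triton WR-1339 (400 mg/kg i.p.) with oral test agent in gum acacia, 6 per group. Liver homogenized 10% w/v in cold 100 mM phosphate buffer pH 7.2 and assayed for total lipoprotein lipase lipolytic activity. Mean ± SD.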

[6] = system: Rattus norvegicus; experiment: Antidyslipidemic activity in Charles foster rat assessed as increase in triton WR-1339-reduced HDL cholesterol level in plasma at 100 mg/kg, po after 18 hrs by poly anionic precipitation method relative to triton-treated rat; assay type: functional, organism-based; parameters: dose 100 mg/kg
How it was run: (§1)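 Male adult Charles Foster rats (200–225 g), 6/group. Triton WR-1339 400 mg/kg i.p.; test agent in gum acacia suspension in water given orally together with triton, diet withdrawn. After 18 h, blood drawn from retro-orbital sinus into EDTA tubes under thiopentone anaesthesia. Plasma split into VLDL, LDL and HDL by polyanionic precipitation, then cholesterol measured. Mean ± SD.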

[7] = system: Rattus norvegicus; experiment: Antidyslipidemic activity in Charles foster rat assessed as decrease in triton WR-1339-induced VLDL cholesterol level in plasma at 100 mg/kg, po after 18 hrs by poly anionic precipitation method relative to triton-treated rat; assay type: functional, organism-based; parameters: dose 100 mg/kg; how it was run: as §1
[8] = system: Rattus norvegicus; experiment: Antidyslipidemic activity in Charles foster rat assessed as increase in triton WR-1339-reduced post heparin lipolytic activity level in plasma at 200 mg/kg, po after 18 hrs by spectrophotometric analysis relative to triton-treated rat; assay type: functional; parameters: scale not given: the % may be the effect or the level left
How it was run: (§2)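 Triton WR-1339 hyperlipidemia in male Charles Foster rats: 400 mg/kg i.p. plus oral dose in gum acacia vehicle, fasted, 6 rats/group. Plasma taken 18 h later from retro-orbital blood. Post-heparin lipolytic activity measured spectrophotometrically as nmol free fatty acids formed/h/ml plasma. Percent change against triton-only rats; mean ± SD.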

[9] = system: Rattus norvegicus; experiment: Antidyslipidemic activity in Charles foster rat assessed as decrease in triton WR-1339-induced triglyceride level in plasma at 200 mg/kg, po after 18 hrs relative to triton-treated rat; assay type: functional; parameters: scale not given: the % may be the effect or the level left
How it was run: (§3)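 Male adult Charles Foster rats (200–225 g), six per group. Triton WR-1339 400 mg/kg i.p., with test agent given orally at the same time as a gum acacia suspension in water; food withdrawn. Controls received vehicle. At 18 h, retro-orbital EDTA blood taken and centrifuged 2500 × g for 10 min at 4 °C. Plasma diluted 1:3 in saline; TC, PL and TG read enzymatically on an autoanalyzer. Percent change against triton group.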

[10] = system: Rattus norvegicus; experiment: Antidyslipidemic activity in Charles foster rat assessed as decrease in triton WR-1339-induced phospholipid level in plasma at 200 mg/kg, po after 18 hrs relative to triton-treated rat; assay type: functional; parameters: scale not given: the % may be the effect or the level left; how it was run: as §3
[11] = system: Rattus norvegicus; experiment: Antidyslipidemic activity in Charles foster rat assessed as decrease in triton WR-1339-induced total cholesterol level in plasma at 200 mg/kg, po after 18 hrs relative to triton-treated rat; assay type: functional; parameters: scale not given: the % may be the effect or the level left; how it was run: as §3
[12] = system: Rattus norvegicus; experiment: Antidyslipidemic activity in Charles foster rat assessed as increase in triton WR-1339-reduced post heparin lipolytic activity level in plasma at 150 mg/kg, po after 18 hrs by spectrophotometric analysis relative to triton-treated rat; assay type: functional; parameters: scale not given: the % may be the effect or the level left; how it was run: as §2
[13] = system: Rattus norvegicus; experiment: Antidyslipidemic activity in Charles foster rat assessed as decrease in triton WR-1339-induced triglyceride level in plasma at 150 mg/kg, po after 18 hrs relative to triton-treated rat; assay type: functional; parameters: scale not given: the % may be the effect or the level left; how it was run: as §3
[14] = system: Rattus norvegicus; experiment: Antidyslipidemic activity in Charles foster rat assessed as decrease in triton WR-1339-induced phospholipid level in plasma at 150 mg/kg, po after 18 hrs relative to triton-treated rat; assay type: functional; parameters: scale not given: the % may be the effect or the level left; how it was run: as §3
[15] = system: Rattus norvegicus; experiment: Antidyslipidemic activity in Charles foster rat assessed as decrease in triton WR-1339-induced total cholesterol level in plasma at 150 mg/kg, po after 18 hrs relative to triton-treated rat; assay type: functional; parameters: scale not given: the % may be the effect or the level left; how it was run: as §3
[16] = system: Rattus norvegicus; experiment: Antidyslipidemic activity in Charles foster rat assessed as increase in triton WR-1339-reduced post heparin lipolytic activity level in plasma at 50 mg/kg, po after 18 hrs by spectrophotometric analysis relative to triton-treated rat; assay type: functional; parameters: scale not given: the % may be the effect or the level left; how it was run: as §2
[17] = system: Rattus norvegicus; experiment: Antidyslipidemic activity in Charles foster rat assessed as decrease in triton WR-1339-induced triglyceride level in plasma at 50 mg/kg, po after 18 hrs relative to triton-treated rat; assay type: functional; parameters: scale not given: the % may be the effect or the level left; how it was run: as §3
[18] = system: Rattus norvegicus; experiment: Antidyslipidemic activity in Charles foster rat assessed as decrease in triton WR-1339-induced phospholipid level in plasma at 50 mg/kg, po after 18 hrs relative to triton-treated rat; assay type: functional; parameters: scale not given: the % may be the effect or the level left; how it was run: as §3
[19] = system: Rattus norvegicus; experiment: Antidyslipidemic activity in Charles foster rat assessed as decrease in triton WR-1339-induced total cholesterol level in plasma at 50 mg/kg, po after 18 hrs relative to triton-treated rat; assay type: functional; parameters: scale not given: the % may be the effect or the level left; how it was run: as §3
[20] = system: Rattus norvegicus; experiment: Antidyslipidemic activity in Charles foster rat assessed as increase in triton WR-1339-reduced post heparin lipolytic activity level in plasma at 25 mg/kg, po after 18 hrs by spectrophotometric analysis relative to triton-treated rat; assay type: functional; parameters: scale not given: the % may be the effect or the level left; how it was run: as §2
[21] = system: Rattus norvegicus; experiment: Antidyslipidemic activity in Charles foster rat assessed as decrease in triton WR-1339-induced triglyceride level in plasma at 25 mg/kg, po after 18 hrs relative to triton-treated rat; assay type: functional; parameters: scale not given: the % may be the effect or the level left; how it was run: as §3
[22] = system: Rattus norvegicus; experiment: Antidyslipidemic activity in Charles foster rat assessed as decrease in triton WR-1339-induced phospholipid level in plasma at 25 mg/kg, po after 18 hrs relative to triton-treated rat; assay type: functional; parameters: scale not given: the % may be the effect or the level left; how it was run: as §3
[23] = system: Rattus norvegicus; experiment: Antidyslipidemic activity in Charles foster rat assessed as increase in triton WR-1339-reduced post heparin lipolytic activity level in plasma at 100 mg/kg, po after 18 hrs by spectrophotometric analysis relative to triton-treated rat; assay type: functional; parameters: scale not given: the % may be the effect or the level left; how it was run: as §2
[24] = system: Rattus norvegicus; experiment: Antidyslipidemic activity in Charles foster rat assessed as decrease in triton WR-1339-induced triglyceride level in plasma at 100 mg/kg, po after 18 hrs relative to triton-treated rat; assay type: functional; parameters: scale not given: the % may be the effect or the level left; how it was run: as §3
[25] = system: Rattus norvegicus; experiment: Antidyslipidemic activity in Charles foster rat assessed as decrease in triton WR-1339-induced phospholipid level in plasma at 100 mg/kg, po after 18 hrs relative to triton-treated rat; assay type: functional; parameters: scale not given: the % may be the effect or the level left; how it was run: as §3
[26] = system: Rattus norvegicus; experiment: Antidyslipidemic activity in Charles foster rat assessed as decrease in triton WR-1339-induced LDL cholesterol level in plasma at 100 mg/kg, po after 18 hrs by poly anionic precipitation method relative to triton-treated rat; assay type: functional, organism-based; parameters: dose 100 mg/kg; how it was run: as §1
[27] = system: Rattus norvegicus; experiment: Antidyslipidemic activity in Charles foster rat assessed as decrease in triton WR-1339-induced total cholesterol level in plasma at 100 mg/kg, po after 18 hrs relative to triton-treated rat; assay type: functional; parameters: scale not given: the % may be the effect or the level left; how it was run: as §3
[28] = system: Rattus norvegicus; experiment: Antidyslipidemic activity in Charles foster rat assessed as decrease in triton WR-1339-induced total cholesterol level in plasma at 25 mg/kg, po after 18 hrs relative to triton-treated rat; assay type: functional; parameters: scale not given: the % may be the effect or the level left; how it was run: as §3

SMILES	Activity [1] [%]	Activity [2] [%]	Activity [3] [%]	Activity [4] [%]	Activity [5]	Activity [6]	Activity [7]	Activity [8] [%]	Activity [9] [%]	Activity [10] [%]	Activity [11] [%]	Activity [12] [%]	Activity [13] [%]	Activity [14] [%]	Activity [15] [%]	Activity [16] [%]	Activity [17] [%]	Activity [18] [%]	Activity [19] [%]	Activity [20] [%]	also measured
C=C1CC[C@@H]2[C@](C)(CO)[C@H](O)CC[C@@]2(C)[C@@H]1C/C=C1/C(=O)OC[C@H]1O [ANDROGRAPHOLIDE]	45	38	36	33	Active	Active	Active	18	30	30	29	18	30	29	29	13	21	20	21	10	Activity [21]: 15%; Activity [22]: 12%; Activity [23]: 16%; Activity [24]: 28%; Activity [25]: 26%; Activity [26]: Active; Activity [27]: 27%; Activity [28]: 14%
C=C1CC[C@@H]2[C@](C)(COS(=O)(=O)c3ccc(C)cc3)[C@H](O)CC[C@@]2(C)[C@@H]1C/C=C1/C(=O)OC[C@H]1O	55	40	46	41	Active	Active	Active	18	37	40	34	18	37	39	34	13	20	22	22	10	Activity [21]: 14%; Activity [22]: 15%; Activity [23]: 18%; Activity [24]: 35%; Activity [25]: 37%; Activity [26]: Active; Activity [27]: 33%; Activity [28]: 16%
